Data reported in PubChem BioAssay AID624097 (The Scripps Research Institute Molecular Screening Center, 2012).
Several values for one entry are separate records, joined by “and”; a condition that tells them apart may be missing. Equal entries are not always repeated. Activity calls are given as the source filed them.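 The calls were made as follows: active = lowest compound dose that cuts the imipenem minimum inhibitory concentration fourfold is 10 µM or below; inactive = that dose above 10 µM or never reached.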

What was measured:
[1] = tested on: E. coli BL21 IMP-1, imipenem synergy, OD590, 18 h; assay: growth inhibition synergy, IMP-1 E. coli with imipenem – E. coli BL21, powder samples, VIM-2 MBL inhibitor project, late-stage follow-up (AID 624097)
Procedure, shortened: (§1)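 Material: E. coli BL21 carrying IMP-1; Buffer or medium: CAMHB growth medium; Also added: imipenem in two-fold dilution series; Dosing: compound two-fold dilutions in checkerboard grid versus imipenem; Incubation: ≥18 h growth at 37 °C, aerobic; Signal: turbidity by absorbance at 590 nm, MIC per CLSI.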

[2] = as above; settings: E. coli BL21 IMP-1, imipenem synergy, OD590, 18 h; measured here: max imipenem fold potentiation; stronger effect = higher value
Procedure, shortened: as §1

SMILES | MIC [1] | fold potentiation [2]
CN1CCN(NC(=O)CN2C(=O)/C(=C/c3c(Cl)ccc(Cl)c3Cl)SC2=S)CC1 | 0.781 µM and 1.56 µM | –
CC(C)(C)OC(=O)N1CCN(NC(=O)CN2C(=O)/C(=C/c3c(Cl)ccc(Cl)c3Cl)SC2=S)CC1 | 3.12 µM | –
CN1CCN(C(=O)CN2C(=O)/C(=C/c3c(Cl)ccc(Cl)c3Cl)SC2=S)CC1 | 0.781 µM | 8

More lines, main results first:

MIC [1] | SMILES | fold potentiation [2]
0.781 µM | O=C(CN1C(=O)/C(=C/c2c(Cl)ccc(Cl)c2Cl)SC1=S)NCc1ccccn1 | –
25 µM (inactive) | O=C(CN1C(=O)/C(=C/c2c(Cl)ccc(Cl)c2Cl)SC1=S)NN1CCNCC1 | –
25 µM (inactive) and 3.12 µM | CN1CCN(NC(=O)CN2C(=O)/C(=C/c3c(Cl)cccc3Cl)SC2=S)CC1 | –
